Compound activity (PubChem BioAssay)
An excerpt weighted towards active compounds, which were near 2.6% of everything screened.
S100A4 inh HTS: inhibitors of human S100A4 binding to myosin IIA peptide | S100A4/TAMRA-MyoIIA peptide fluorescence polarization | AID 652163 | actives 0.14% (n = 360,000) | P26447 | inhibition, % at 10.7 µM;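 active means mean inhibition of at least 70% across replicates, with every replicate also reaching that level; inconclusive means mean inhibition reaches 70% but some replicates fall short; inactive means mean inhibition below 70%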
Target sequence (P26447 whole entry, looked up): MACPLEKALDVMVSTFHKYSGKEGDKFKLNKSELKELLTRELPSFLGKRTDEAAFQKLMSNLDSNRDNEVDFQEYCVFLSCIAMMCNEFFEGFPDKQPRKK
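assay system = human S100A4 monomer with TAMRA-labelled myosin IIA peptide | also added = labelled myosin peptide probe, 5 nM | incubation = 5 min between mix addition and reading | control set = DMSO and TFP controls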
Ecoli rRNA inh: inhibits bacterial ribosomal RNA function over humanized ribosomes. E. coli WT GFP vs humanized-ribosome RFP mutants, fluorescence, 24 h; hits give low values; DMSO median 0, no signal -100. GFP signal change (wild-type ribosome), % (no concentration beside the values). actives 1.6% (n = 350,000);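 active means significant combined selectivity score with lowered wild-type GFP, culture density cut under 30%, mutant RFP and density less affected; inactive means any of these conditions unmet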
FN deposit inh: fibronectin deposition inhibition; AH1F fibroblasts, Alexa488-fibronectin deposition fluorescence, overnight; inhibition, % at 12.6 µM; actives 0.086% (n = 350,000); AID 743247;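 active means mean inhibition across replicates of 30% or more, regardless of how many single replicates reach that level; inconclusive means mean under 30% yet at least half of replicates reach 30%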;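 further: positive control wells lacked labelled fibronectin entirely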
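material = AH1F fibroblast monolayer depositing Alexa488-labelled fibronectin into matrix | amount = 10000 AH1F cells/well | buffer or medium = DMEM plus 2% serum, read in PBS | incubation = 1 h cell adhesion before compound, then overnight fibronectin incubation | detection = fluorescence at 485 nm excitation, 525 nm emission | evaluation = percent inhibition as loss of matrix-bound fibronectin fluorescence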
Env fusion inh: HIV envelope-mediated fusion inhibition. HeLa-JRFL Env/CEM21 cell fusion, luciferase. inhibition, % at 12.3 µM. actives 1.1% (n = 360,000). AID 651610;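 active means mean replicate inhibition score of at least 50 and every replicate individually at or above 50; inconclusive means only one of the two criteria met; inactive means mean below 50 and not all replicates reaching 50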;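 further: 0% = plate neutral controls and 100% = maraviroc near 300 nM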
Vif inh: HIV Vif inhibition; HEK293T cells, Vif self-association by quenched fluorescence, imaging, 24 h; actives 0.35% (n = 340,000); inhibition, % at 7.49 µM; in the data active means inhibition above about 50%, passing the limit was not always enough; inconclusive means no clear call, values can overlap the other calls; inactive means below about 31%
miR122 inh: inhibitors of miR-122 in Huh7 cells. Huh7 miR-122 Renilla luciferase sensor, 48 h; neutral wells = 0, positive control = 100. activation (reporter increase), % at 12.5 µM. actives 0.3% (n = 340,000);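 active means mean replicate activation score at least 90 and every replicate individually at or above 90; inconclusive means only one of the two criteria met; inactive means neither criterion met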;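 further: higher luciferase means less miR-122 activity so hits act as miR-122 inhibitors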
Active calls of the source: *; ? = inconclusive; · = no result shown; + = active, no number; ! = repeats disagree; [ ] = another dose, or the depositor's remark.

SMILES	S100A4 inh HTS	Ecoli rRNA inh	FN deposit inh	Env fusion inh	Vif inh	miR122 inh
C[C@@H]1CN([C@@H](C)CO)C(=O)Cc2cc(NS(=O)(=O)c3ccc(Cl)cc3)ccc2O[C@H]1CN(C)S(=O)(=O)c1ccccc1	-8	-2	·	-3[16.7 µM]	·	2[16.7 µM]
CCc1ccc(/C=C2\SC(=S)N(CCCC(=O)NCCCN3CCOCC3)C2=O)cc1	1	-27*	-3	52	-6	-2
O=C(C1CC1)N1C[C@@H]2[C@H](c3ccccc31)[C@@H](CO)N2C(=O)Nc1cccc(F)c1	5	0	2	·	·	40[16.7 µM]
CCCC(C)NS(=O)(=O)c1ccc(OC)c(C)c1 (stereo not given)	·	·	-11	-45	-6	153*
Cc1cc2ccccc2n1CCNC(=O)c1ccc(Br)o1	90*	6	-1	·	-4	·
CC(C)NC(=O)N(C)C[C@H]1Oc2ncc(C#Cc3ccc(F)cc3)cc2C(=O)N([C@@H](C)CO)C[C@H]1C	5	-2	6	30[16.7 µM]	·	-6[16.7 µM]
Fc1cnc(Cl)nc1N1CCN(c2ccccc2)CC1	3	-23*	2	-14	8	·
CCC(C)(C)NC(=O)C(c1ccc(OC)cc1)N(Cc1ccco1)C(=O)CCC(=O)Nc1cc(C)on1 (stereo not given)	·	·	0	34*	-13	-11
COc1ccccc1NC(=O)N1[C@@H]2CNC[C@H]1[C@@H]2c1ccc(-c2ccc(C#N)cc2)cc1	10	2	-11	·	·	·
C[C@H](CO)N1C[C@H](C)[C@H](CN(C)S(=O)(=O)c2ccc(F)cc2)Oc2ccc(NC(=O)Nc3ccccc3)cc2CC1=O	-11	0	·	55*[16.7 µM]	·	1[16.7 µM]
O=C1c2ccccc2C(=O)N1Cc1cnc(N2CCN(c3ccccc3)CC2)s1	-5	-28*	-8	-50	4	·
Oc1ccc(C=NNc2nc3ccccc3s2)c(O)c1	0	-55	14	-445	-18	-4
C[C@@H]1CN([C@H](C)CO)C(=O)c2cccc(NC(=O)C3CC3)c2O[C@H]1CN(C)CC1CCCCC1	1	-7	·	56[16.7 µM]	·	37[16.7 µM]
O=S(=O)(c1ccccc1)N1C[C@H]2[C@@H](c3ccccc31)[C@@H](CO)N2Cc1ccc2c(c1)OCO2	4	-17	5	·	·	140*[16.7 µM]
CO[C@H]1CN(C)C(=O)c2ccc(NC(=O)C3CC3)cc2OC[C@H](C)N(Cc2nccs2)C[C@@H]1C	7	-2	-6	·	·	-5[16.7 µM]
FC(F)(F)c1ccccc1Cc1c(-c2ccccc2)nc2ccc(Br)cn12	21	-27*	-1	-27	·	-5
CCOc1cccc2sc(N(CCCN(C)C)C(=O)c3ccc(S(=O)(=O)N4CCCCCC4)cc3)nc12	-4	-24*	17	-11	-8	2
CN(C)/N=C/c1ccc(N2CCOCC2)cc1	10	-17*	·	11	-6	-1
O=C1CCCC(O)=C1N=Nc1c(Cl)cc(Cl)cc1Cl	·	·	-5	-6	-1	·
COc1ccc(CNC(=O)N(C)C[C@H]2OCc3ccccc3-c3c(n(C)c4ccccc34)C(=O)N([C@H](C)CO)C[C@@H]2C)cc1	-8	0	-19	68*[16.7 µM]	·	·
C[C@@]12C(=O)Nc3ccc(Br)cc3C(=O)N1[C@H]1c3cc(Br)ccc3OC[C@@H]1[C@@H]2c1ccccc1	7	15	-2	63*	-3	·
CO[C@H]1CN(C)C(=O)c2cc(NC(=O)Nc3ccccc3F)ccc2OC[C@H](C)NC[C@H]1C	-37	0	5	·	·	-3[16.7 µM]
Cc1ccc(NC(=O)C(NC2CCCc3ccccc32)c2ccccc2)c([N+](=O)[O-])c1 (stereo not given)	·	·	-2	86*	0	20
Cc1c(NC(=O)c2cc3ccccc3oc2=O)c(=O)n(-c2ccccc2)n1C	·	·	-11	-5	90*	10
COc1ccc(-c2cc(C3CCN(c4cc(Cl)nc(N)n4)CC3)[nH]n2)cc1	·	·	·	94*	-30	-23
SMILES	S100A4 inh HTS	Ecoli rRNA inh	FN deposit inh	Env fusion inh	Vif inh	miR122 inh
Cn1c(CSCc2ccc(F)cc2)n[nH]c1=S	1	7	4	8	-3	-1
COc1ccc(C2CC(c3cccs3)=NN2C(=O)CCl)cc1OC (stereo not given)	1	-2	-1	62*	-1	-3
CCCNC(=O)CCCCn1c(=S)[nH]c2c([nH]c3ccc(OC)cc32)c1=O	-3	18	-2	-2	-26	·
COc1ccccc1CNC(=O)CSc1ccc(Br)cc1	·	·	10	14	1	·
Cc1ccc(Cl)cc1N1CCN(S(=O)(=O)c2ccc3[nH]c(=O)c(=O)[nH]c3c2)CC1	-7	-29*	-1	3	7	-6
O=C(CCc1ccc(S(=O)(=O)N2CCOCC2)cc1)Nc1nc(COc2ccccc2)cs1	·	·	-1	80*	-10	-4
Cc1ccc(SCC(=O)NCCCc2ccccc2)cc1	-7	-9	7	4	21	0
Cc1cccc(NC(=S)NNC(=S)NC2CCCCC2)c1C	-6	-5	·	-8	7	·
O=[N+]([O-])c1ccc(-c2ccn[nH]2)o1	-7	-57	-24	-9	-28	·
COc1ccccc1CNc1nc(NCc2ccc3occc3c2)c2sccc2n1	5	-50	-10	58*	-2	-4
CC(C)NC(=O)Nc1cccc2c1O[C@@H](CN(C)Cc1ccc(C(=O)O)cc1)[C@@H](C)CN([C@@H](C)CO)C2=O	-3	2	3	·	·	-3[16.7 µM]
COc1ccc2nc(Nc3nc4cc5c(cc4s3)OCO5)sc2c1	·	·	-3	-1	5	·
CO[C@H]1CN(C)C(=O)c2cc(NC(=O)c3ccc(F)cc3)ccc2OC[C@@H](C)N(C(=O)CN(C)C)C[C@@H]1C	·	1	2	6[16.7 µM]	·	·
CNC[C@@H]1Oc2ccc(NS(C)(=O)=O)cc2CC(=O)N([C@@H](C)CO)C[C@H]1C	2	-1	·	-3[16.7 µM]	·	-3[16.7 µM]
COc1ccc(-n2cc(CNCc3cccnc3)c(-c3cccc(F)c3)n2)cc1	-8	-39	3	-3	-5	-7
O=C(C[C@H]1C=C[C@H](NC(=O)c2ccncc2)[C@H](CO)O1)Nc1ccc(-c2ccccc2)cc1	-6	-3	·	·	·	·
O=C(C[n+]1cc(-c2ccccc2)n2c1CCCCC2)c1ccc(Cl)cc1	-2	-40*	-9	-33	10	-1
C[C@@H]1CN([C@@H](C)CO)C(=O)c2ccccc2-c2ccccc2CO[C@@H]1CN(C)Cc1ccc2c(c1)OCO2	-20	-5	-2	5[16.7 µM]	·	·
